# Measured values gathered from unrelated publications.
# Protocols differ between the studies behind these lines.
# HTR5A: 5-hydroxytryptamine receptor 5A (HTR5A, Homo sapiens, UniProt P47898)
# ABHD6: Monoacylglycerol lipase ABHD6 (ABHD6, Homo sapiens, UniProt Q9BV23)
# VASP: Vasodilator-stimulated phosphoprotein (VASP, Homo sapiens, UniProt P50552)
Compound,target,test,setting,quantity,value
COc1cc(C(=O)N2CC[C@@H](O)[C@@H](N)C2)cc2nc(-c3cc4ccccc4n3CC3CC3)n(C)c12,"Nuclear receptor subfamily 1 group I member 2 (NR1I2, Homo sapiens, UniProt O75469)","reporter gene, agonist, luciferase",,EC50,> 50.1 µM
CN1CCc2c(c3ccccc3n2Cc2ccccc2)C1,HTR5A,"ligand displacement, radioligand",,Ki,0.13 µM
CN(C(=O)Oc1nsnc1N1CCCCC1)c1cccc([N+](=O)[O-])c1,ABHD6,"enzyme activity, inhibitor, fluorescence",lysate,IC50,1.2 µM
CC(=O)N[C@@H](Cc1ccccc1Cl)C(=O)N1CCC[C@H]1C(=O)N1CCC[C@H]1C(=O)N1CCC[C@H]1C(=O)N1CCC[C@H]1C(=O)O,VASP,"binding, fluorescence",,Kd,13 µM
Cc1ccc(N(C)C(=O)Oc2nsnc2N2CCCCC2)cc1,ABHD6,"enzyme activity, inhibitor, fluorescence",lysate,IC50,0.15 µM
C=C1CC1CC(=O)SCCNC(=O)CCNC(=O)[C@H](O)C(C)(C)COP(=O)(O)OP(=O)(O)OC[C@H]1O[C@@H](n2cnc3c(N)ncnc32)[C@H](O)[C@@H]1OP(=O)(O)O (mixture of isomers),"IVD (Homo sapiens, UniProt P26440)","binding, absorbance",,Kd,~22.5 µM
CC(=O)N[C@@H](CO)C(=O)N[C@@H](Cc1ccccc1)C(=O)N[C@@H](CCC(=O)O)C(=O)N[C@@H](Cc1ccccc1Cl)C(=O)N1CCC[C@H]1C(=O)N1CCC[C@H]1C(=O)N1CCC[C@H]1C(=O)N1CCC[C@H]1C(=O)N[C@H](C(=O)N[C@@H](CCC(=O)O)C(=O)N[C@@H](CC(=O)O)C(=O)N[C@@H](CCC(=O)O)C(=O)N[C@@H](CC(C)C)C(N)=O)[C@@H](C)O,VASP,"binding, fluorescence",,Kd,1.5 µM
C[C@H](N)Cn1ncc2ccc3c(c21)CCCO3,"D(4) dopamine receptor (DRD4, Homo sapiens, UniProt P21917, del265-296)","ligand displacement, radioligand",,IC50,> 100 µM
CN(C(=O)Oc1nsnc1N1CCOCC1)C1CCCCCCC1,ABHD6,"enzyme activity, inhibitor, fluorescence",lysate,IC50,0.044 µM
CCCCOc1ccc(C(=O)CCN2CCCCC2)cc1,"D(4) dopamine receptor (DRD4, Homo sapiens, UniProt P21917)","ligand displacement, radioligand",,IC50,4.1 µM
CN(C(=O)Oc1nsnc1N1CCCCC1)c1ccc([N+](=O)[O-])cc1,ABHD6,"enzyme activity, inhibitor, fluorescence",lysate,IC50,1.25 µM
CN(Cc1ccc(NC(=O)C2=Cc3cc(-c4ccc(OCCCF)cc4)ccc3CCC2)cc1)C1CCOCC1,HTR5A,"ligand displacement, radioligand",,Ki,5.01 µM
O=C(COc1ccc2cc(C(=O)Nc3ccccc3)ccc2c1)NCc1ccc(OP(=O)(O)O)c(OP(=O)(O)O)c1,"Signal transducer and activator of transcription 6, SH2 (Homo sapiens, UniProt P42226)","ligand displacement, FP",,Ki,3.47 µM
